Reference: ChEMBL document CHEMBL1275302, “Synthesis and in vitro antiproliferative activity of 5-alkyl-12(H)-quino[3,4-b] [1,4]benzothiazinium salts” (Eur J Med Chem, 2010)
Converted amounts (≈) assume the structure as drawn. The source made the active and inactive calls. No cut-off for these calls is given here.

Assays:
Assay type in all cases: functional, cell-based
HCT-116 [1] = assay: Antiproliferative activity against human HCT116 cells after 24 hrs by MTS assay; details: HCT-116, 24 h
Outline: (§1)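 Cells kept at 37 °C, 5% CO2; seeded 1 × 10⁴ cells/well in D-MEM with 12% FCS, streptomycin and penicillin. After 24 h (about 80% confluent), aqueous stocks (DMSO added if needed) diluted in medium and added at various concentrations, 12 or 24 h incubation. Cells washed in PBS, resuspended in Phenol Red-free DMEM with MTS; formazan absorbance read. Survival as % of control; mean ± SD of three experiments; IC50 determined.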

[2] = test system: Lewis lung carcinoma cell line; assay: Antiproliferative activity against mouse LLC cells after 24 hrs by MTS assay; outline: as §1
HCT-116 [3] = assay: Antiproliferative activity against human HCT116 cells at 0.1 to 100 ug/ml after 24 hrs by MTS assay; outline: as §1
[4] = test system: Lewis lung carcinoma cell line; assay: Antiproliferative activity against mouse LLC cells at 0.1 to 100 ug/ml after 24 hrs by MTS assay; outline: as §1

| Structure (SMILES) | IC50 (HCT-116 [1]) | IC50 [2] | Activity (HCT-116 [3]) | Activity [4] |
| --- | --- | --- | --- | --- |
| C[n+]1cc2c(c3ccccc31)Nc1ccc(O)cc1S2.[Cl-] | 6.7 µg/mL | 7.2 µg/mL | – | – |
| C[n+]1cc2c(c3ccccc31)Nc1cc(N)ccc1S2.[Cl-] | 2.2 µg/mL | 4.7 µg/mL | – | – |
| C[n+]1cc2c(c3ccccc31)Nc1c(N)cccc1S2 | – | – | inactive | inactive |
| C[n+]1cc2c(c3ccccc31)Nc1cccnc1S2.[Cl-] | 17.2 µg/mL | 13.2 µg/mL | – | – |
| C[n+]1cc2c(c3ccccc31)Nc1ccc(F)cc1S2.[Cl-] | 6.7 µg/mL | 6.4 µg/mL | – | – |
| C[n+]1cc2c(c3ccccc31)Nc1ccc(Br)cc1S2.[Cl-] | 6.9 µg/mL | 6.5 µg/mL | – | – |
| C[n+]1cc2c(c3ccccc31)Nc1c(O)cccc1S2 | – | – | inactive | inactive |
| Cc1cccc2c1Nc1c(c[n+](C)c3ccccc13)S2 | – | – | inactive | inactive |
| C[n+]1cc2c(c3ccccc31)Nc1ccc(Cl)cc1S2.[Cl-] | 7.4 µg/mL | 5.4 µg/mL | – | – |
| C[n+]1cc2c(c3ccccc31)Nc1cc(O)ccc1S2.[Cl-] | 7.6 µg/mL | 5.7 µg/mL | – | – |
| CCCCCCCCCC[n+]1cc2c(c3ccccc31)Nc1ccccc1S2.[Br-] | 19.6 µg/mL | 17.1 µg/mL | – | – |

The next lines start with results.

| IC50 (HCT-116 [1]) | IC50 [2] | Structure (SMILES) | Activity (HCT-116 [3]) | Activity [4] |
| --- | --- | --- | --- | --- |
| 7.8 µg/mL | 2.3 µg/mL | C[n+]1cc2c(c3ccccc31)Nc1ccccc1S2.[Cl-] | – | – |
| 5.1 µg/mL | 8.9 µg/mL | C[n+]1cc2c(c3ccccc31)Nc1ccc(N)cc1S2.[Cl-] | – | – |
| 3.3 µg/mL (≈ 6.07 µM) | 3.7 µg/mL (≈ 6.81 µM) | COc1cccc2c1C(=O)c1c(O)c3c(c(O)c1C2=O)C[C@@](O)(C(=O)CO)C[C@@H]3O[C@H]1C[C@H](N)[C@H](O)[C@H](C)O1 [DOXORUBICIN] | – | – |
| 4.4 µg/mL | 8.8 µg/mL | Cc1ccc2c(c1)Sc1c[n+](C)c3ccccc3c1N2.[Cl-] | – | – |
| 14.4 µg/mL | 14 µg/mL | CCCC[n+]1cc2c(c3ccccc31)Nc1ccccc1S2.[Br-] | – | – |
